Reference: ChEMBL document CHEMBL1649079, “Pipecolic acid derivatives as small-molecule inhibitors of the Legionella MIP protein” (J Med Chem, 2011)
The source made the active and inactive calls. No cut-off for these calls is given here.

Columns and labels:
[1] = target: T1, Peptidyl-prolyl cis-trans isomerase FKBP1A (Homo sapiens, UniProt P62942); test: Inhibition of PPIase activity of human FKBP12 expressed in Escherichia coli by spectrophotometry
Procedure, shortened: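 Chymotrypsin-coupled PPIase assay using 20 nM FKBP12 and 40 μM succinyl-Ala-Phe-Pro-Phe-4-nitroanilide. Enzyme and substrate preincubated with or without various inhibitor concentrations for 4 min at 10 °C in 35 mM HEPES/NaOH, pH 7.8.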

[2] = target: Outer membrane protein MIP (Legionella pneumophila, UniProt Q70YI1)
Escherichia coli = test: Antibacterial activity against Escherichia coli HB101 infected in human U937 cells at 50 uM after 24 to 48 hrs; assay type: functional, cell-based; conditions: U-937
Procedure, shortened: (§1)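 U937 macrophage-like cells infected at MOI 10, with or without 50 μM compound kept present throughout incubation. Extracellular bacteria killed with gentamicin 2 h post-infection. Infection samples plated on BCYE agar for CFU counts immediately and after 24 and 48 h.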

Legionella pneumophila [3] = test: Antibacterial activity against MIP protein-deficient Legionella pneumophila JR32-2 infected in human U937 cells at 50 uM after 24 to 48 hrs; assay type: functional, organism-based; procedure, shortened: as §1
Legionella pneumophila [4] = test: Antibacterial activity against wild type Legionella pneumophila Philadelphia-1 JR32 infected in human U937 cells at 50 uM after 24 to 48 hrs; assay type: functional, organism-based; conditions: U-937; procedure, shortened: as §1
[5] = target: T1, Peptidyl-prolyl cis-trans isomerase FKBP1A; test: Inhibition of FKBP12

Outer membrane protein MIP, sequence (Q70YI1 21-233 limits assumed): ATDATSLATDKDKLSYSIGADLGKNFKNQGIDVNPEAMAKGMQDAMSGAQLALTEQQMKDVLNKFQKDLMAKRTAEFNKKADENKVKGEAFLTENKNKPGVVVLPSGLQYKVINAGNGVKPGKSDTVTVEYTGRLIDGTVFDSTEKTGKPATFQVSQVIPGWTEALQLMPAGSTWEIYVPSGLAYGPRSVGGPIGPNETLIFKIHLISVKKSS
T1 sequence (P62942 whole entry): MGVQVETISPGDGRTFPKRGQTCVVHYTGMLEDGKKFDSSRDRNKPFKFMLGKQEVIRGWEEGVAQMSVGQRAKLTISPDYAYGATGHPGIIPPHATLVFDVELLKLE

Row | Structure (SMILES) | IC50 [1] [µM] | IC50 [2] [µM] | also measured
1 | COc1cc(CCCOC(=O)C2CCCCN2S(=O)(=O)c2cccc(N)c2)cc(OC)c1OC (stereo not drawn) | 0.26 | > 100 | –
2 | CCC(C)C(=O)C(=O)N1CCCCC1C(=O)OC(CCc1ccccc1)c1ccccc1 (stereo not drawn) | > 30 | > 100 | –
3 | Nc1cccc(S(=O)(=O)N2CCCCC2C(=O)OCCCc2cccnc2)c1 (stereo not drawn) | 0.32 | > 100 | –
4 | CCOC(=O)C1CCCCN1S(=O)(=O)c1ccccc1 (stereo not drawn) | 3.1 | > 100 | –
5 | COc1cc(CCCOC(=O)C2CCCCN2S(=O)(=O)c2cccc([N+](=O)[O-])c2)cc(OC)c1OC (stereo not drawn) | 0.07 | > 100 | –
6 | CCOC(=O)C1CCCCN1S(=O)(=O)c1cccc([N+](=O)[O-])c1 (stereo not drawn) | 2.8 | > 100 | –
7 | COc1cc(CCCOC(=O)C2CCCCN2S(=O)(=O)c2ccccc2)cc(OC)c1OC (stereo not drawn) | 0.12 | – | –
8 | CO[C@H]1C[C@@H]2CC[C@@H](C)[C@@](O)(O2)C(=O)C(=O)N2CCCC[C@H]2C(=O)O[C@H]([C@H](C)C[C@@H]2CC[C@@H](O)[C@H](OC)C2)CC(=O)[C@H](C)/C=C(\C)[C@@H](O)[C@@H](OC)C(=O)[C@H](C)C[C@H](C)/C=C/C=C/C=C/1C | – | – | Activity (Escherichia coli): Active; Activity (Legionella pneumophila [3]): Active; Activity (Legionella pneumophila [4]): Active
9 | O=C(OCCCc1cccnc1)C1CCCCN1S(=O)(=O)c1cccc([N+](=O)[O-])c1 (stereo not drawn) | 0.15 | 32 | –
10 | COc1cc(CCCOC(=O)C2CCCCN2S(=O)(=O)Cc2ccccc2)cc(OC)c1OC (racemic) | 0.2 | – | –
11 | CCC(C)C(=O)C(=O)N1CCCCC1C(=O)OCCCc1cc(OC)c(OC)c(OC)c1 (stereo not drawn) | 4.2 | > 100 | –
12 | CCOC(=O)C1CCCCN1S(=O)(=O)Cc1ccccc1 (stereo not drawn) | 2.6 | 87 | –
13 | CCOC(=O)C1CCCCN1C(=O)C(=O)C(C)CC (stereo not drawn) | > 30 | > 100 | –
14 | COc1cc(CCCOC(=O)[C@@H]2CCCCN2S(=O)(=O)Cc2ccccc2)cc(OC)c1OC | 0.2 | – | Ki [5]: 0.23 µM; Activity (Legionella pneumophila [4]): inactive
